Screening results from PubChem.
The list is not random: actives were taken first. Their share in the collection is about 4.6%.
OX1R antag-1 = OX1R (HCRTR1) antagonists, primary screen, fluorescence, CHO/OX1R cells, Fluo-8 calcium, orexin A. 0.43% of 330,000 active. AID 434989, 2010. Fluo-8 calcium fluorescence. inhibition, % at 5 µM;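 active means inhibition above its plate's threshold, mean inhibition of all tested compounds on the plate plus 3 SD, cut at about 37% in these data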
Target sequence (O43613 whole entry, looked up): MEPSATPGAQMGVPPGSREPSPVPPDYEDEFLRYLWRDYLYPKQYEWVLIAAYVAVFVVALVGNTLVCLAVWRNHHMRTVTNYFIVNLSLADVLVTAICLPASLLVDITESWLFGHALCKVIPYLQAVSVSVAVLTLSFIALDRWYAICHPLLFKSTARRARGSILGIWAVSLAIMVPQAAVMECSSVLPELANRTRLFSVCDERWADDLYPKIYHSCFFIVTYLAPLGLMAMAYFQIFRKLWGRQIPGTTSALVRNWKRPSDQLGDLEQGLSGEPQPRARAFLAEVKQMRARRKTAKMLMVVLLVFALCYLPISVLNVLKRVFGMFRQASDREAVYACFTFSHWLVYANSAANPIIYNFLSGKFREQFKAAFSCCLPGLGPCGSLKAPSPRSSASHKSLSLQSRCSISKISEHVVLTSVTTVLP
TAAR1 ag = human TAAR1 agonists, primary screen, Fluo-8 calcium fluorescence, CHO RD-HGA16 cells; Trace amine-associated receptor 1 (Homo sapiens), Q96RJ0; vehicle wells 0%, saturating PEA agonist 100%; activation, % at 3 µM; 0.99% of 360,000 active;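 active means activation above the mean activation of all test compounds in the run plus 3 SD, cut at about 38% in these data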
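Benchmarks: low control DMSO, high control PEA (EC100); System: CHO RD-HGA16 cells carrying human TAAR1 plus Gα16; Detection: Fluo-8 fluorescence, 5 s baseline then 140 s kinetic read; Schedule: 17-24 h plating, Fluo-8 75 min 37 °C, 30 min RT; Read-out basis: % activation from peak over basal fluorescence ratio, DMSO-to-PEA scaled.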
GPR7 antag = GPR7 receptor antagonists, primary screen, cell-based, fluorescence, single concentration | 1.1% of 290,000 active | GPR7-expressing cells, fluorescence antagonist assay | inhibition, % at 4.4 µM | Neuropeptides B/W receptor type 1 (Homo sapiens), P48145; in the data active means inhibition above about 16%, passing the limit was not always enough;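 further: cells stimulated with the agonist NPW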
OX1R antag-2 = antagonists of human orexin 1 receptor (OX1R) | inhibition, % at 6.6 µM | Orexin/Hypocretin receptor type 1 (Homo sapiens), O43613 | 1.8% of 330,000 active | OX1R-expressing cells, FRET antagonist read-out | AID 485270, 2010; in the data active means inhibition mostly above about 38%, no sharp cut-off; inactive means mostly below about 40%
CHO parental Ca = ATP-evoked calcium signal inhibitors, parental CHO, primary screen, counter-screen for OX1R antagonist project, cell-based, fluorescence, Fluo-8 calcium dye. parental CHO-K1, ATP-induced calcium, Fluo-8 fluorescence. inhibition, % at 5.6 µM. 0.63% of 330,000 active;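 active means inhibition above that plate's mean sample inhibition plus 3 SD, cut at about 26% in these data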
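Test system: untransfected parental CHO cell line; also added: ATP stimulus; dosing: 5.6 µM, single dose; signal: calcium-sensitive Fluo-8 fluorescence; measure: percent inhibition of ATP-evoked calcium rise, normalized to controls; benchmarks: low control ATP plus DMSO, high control DMSO only; replication: one well per compound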
TAAR1 antag = human TAAR1 antagonists, primary screen, Fluo-8 calcium fluorescence, CHO RD-HGA16 cells; 1.5% of 360,000 active; Trace amine-associated receptor 1 (Homo sapiens), Q96RJ0; AID 624466, 2012; antagonist; inhibition, % at 3 µM;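 active means inhibition above a per-plate cutoff, the mean inhibition of test compounds on that plate plus 3 SD, cut at about 49% in these data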
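test system = CHO RD-HGA16 cells bearing hTAAR1 | replication = singlicate | controls = DMSO-only wells and EC80 β-PEA-stimulated wells | reagent = EC80 β-phenethylamine stimulus | read-out basis = percent inhibition of PEA-evoked calcium signal, max/basal emission ratio | schedule = seeding 17-24 h prior, 75-min 37 °C, 30-min RT dye loading | signal = kinetic Fluo-8 calcium fluorescence measurement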
OX1R Fluo8 conf = OX1R (HCRTR1) antagonists, confirmation, fluorescence, CHO/OX1R cells, Fluo-8 calcium, orexin A; inhibition, % at 5 µM; orexin A calcium Fluo-8 fluorescence; shares compounds with OX1R antag-1; 38% of 1,100 active; in the data active means inhibition above about 29%
CHO Ca triplic = ATP-evoked calcium inhibition in parental CHO, counter-screen for OX1R antagonist project, cell-based, fluorescence, CHO-K1, triplicate; shares compounds with OX1R antag-1; ATP-induced calcium, Fluo-8 fluorescence; inhibition, % at 5.6 µM; 9.3% of 1,100 active; AID 492965, 2010;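 active means inhibition above a per-plate limit, the mean inhibition of that plate's test compounds plus 3 SD, cut at about 25% in these data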
Numbers stand for hits; n = inactive; x = not tested or not shown.

SMILES	OX1R antag-1	TAAR1 ag	GPR7 antag	OX1R antag-2	CHO parental Ca	TAAR1 antag	OX1R Fluo8 conf	CHO Ca triplic
O=C(COC(=O)C12CC3CC(CC(Br)(C3)C1)C2)Nc1cccc(S(=O)(=O)N2CCOCC2)c1	47	n	x	n	n	n	32	n
CCCOP(=O)(OCCC)C(Nc1ccc(C(C)C)cc1)c1ccc([N+](=O)[O-])cc1 (stereo not drawn)	55	n	n	n	n	n	n	n
COc1ccc(Br)c(C(=O)Nc2nc3ccccc3[nH]2)c1	n	n	n	n	n	n	x	x
O=C(Nc1ccc2c(c1)CCC2)Nc1ccccc1F	n	n	n	n	n	n	x	x
O=C(Nc1cccc(Cl)c1)Nc1nc(-c2ccc(Cl)cc2)cs1	n	n	n	n	n	n	n	60
CSc1ccc(CN(C)C(=O)c2cccc(S(=O)(=O)NCc3ccccc3)c2)cc1	40	n	n	n	n	n	n	n
CC(C)(C)N(NC(=O)Nc1ccc(Cl)c(Cl)c1)C(=O)c1ccccc1	73	n	n	n	n	n	n	n
COC(=O)[C@@H](CC(C)C)NS(=O)(=O)N(Cc1ccccc1)[C@@H](CC(C)C)C(=O)OC	n	n	x	n	n	50	n	n
O=[N+]([O-])c1ccc(Nc2nc(NC3CCCCC3)nc(N3CCCC3)n2)cc1	n	n	n	n	n	n	x	x
O=C(Nc1ccc([N+](=O)[O-])c(NC(=O)c2cccnc2)c1)c1cccnc1	n	n	x	n	n	n	x	x
Clc1cccc(CNc2nnnn2-c2ccccc2)c1	45	n	n	n	n	n	n	n
Cc1cc(C)nc(SCC(=O)Nc2ccc(N3CCOCC3)c(Cl)c2)n1	n	n	n	n	n	n	n	31
COc1ccc(Nc2nnc(-c3ccc(N4CCOCC4)c([N+](=O)[O-])c3)c3ccccc23)cc1	x	n	n	x	x	n	x	x
Cc1ccc(-n2nnnc2-c2cnc3ccc(Cl)cc3c2-c2ccccc2)cc1	n	n	n	n	n	n	x	x
CC(C)(O)[C@H](O)Cc1cc2ccc(=O)oc2cc1O[C@@H]1O[C@H](CO)[C@@H](O)[C@H](O)[C@H]1O	n	n	x	n	n	n	x	x
COc1ccccc1NS(=O)(=O)c1cc([N+](=O)[O-])ccc1N/N=C/c1c[nH]c2ccccc12	n	n	n	n	n	54	n	n
O=C(Nc1cccc2ccccc12)c1ccccc1NS(=O)(=O)c1cccc2cccnc12	n	n	n	n	n	n	x	x
O=C(COC(=O)c1cccs1)c1ccc2ccccc2c1	n	n	n	n	n	n	n	n
C=CCNC(=S)NC(=O)c1oc2ccccc2c1C	n	n	n	n	n	n	38	n
O=C(CSc1ccc2ccccc2c1Br)Nc1cccc(S(=O)(=O)NC2=NCCCCC2)c1	n	n	n	n	n	n	n	n
CCOc1cc(S(=O)(=O)Nc2ccccc2CC)ccc1Cl	56	n	n	n	n	n	n	n
O=C(NCC1COCCO1)c1ccc2nc(Cc3cccc(Cl)c3)oc2c1 (stereo not drawn)	n	n	n	n	n	n	x	x
COc1ccccc1N1CCN(Cc2cc(=O)c(OCC(=O)NC3CCCC3)co2)CC1	n	n	x	n	n	n	x	x
CCNC(=S)Nc1ccc2c(c1)c(=O)n(C)n2-c1cc(C)cc(C)c1	x	n	x	x	x	n	x	x
CCCc1c(C(=O)N/N=C/c2ccc(C)s2)nnn1-c1nonc1N	n	n	n	n	n	n	x	x
SMILES	OX1R antag-1	TAAR1 ag	GPR7 antag	OX1R antag-2	CHO parental Ca	TAAR1 antag	OX1R Fluo8 conf	CHO Ca triplic
CC1(c2ccccc2)NC(=O)N(CC(=O)NCCN2C(=O)S/C(=C\c3cccnc3)C2=O)C1=O (stereo not drawn)	x	n	x	x	x	n	x	x
Cc1ccc(-n2nc(C(=O)O)c3ccccc3c2=O)cc1C	n	n	n	n	n	n	x	x
Cc1ccc(OCCCCN2CCCCC2)cc1	x	n	n	x	x	n	x	x
CCN(CC)c1ccc2c(c1)oc(=O)c1c(Cl)cc(=O)oc12	n	x	n	n	n	x	80	56
CCN(C(=O)c1cc2c(s1)-c1ccccc1S(=O)(=O)C2)c1cc(OC)ccc1OC	n	n	n	n	n	n	x	x
C=CC(COCc1ccccc1)N([C@@H](Cc1ccccc1)C(=O)OC)S(=O)(=O)c1ccccc1Br (stereo partly drawn)	80	n	x	n	n	n	n	n
Cc1cccc(N=Nc2c(N)n[nH]c2-c2ccc(Cl)cc2)c1	n	n	n	n	n	n	n	n
CC(C(=O)N1CCN(C(=O)c2ccco2)CC1)N1C(=O)NC2(CCCCC2C)C1=O (stereo not drawn)	n	n	x	n	n	n	x	x
COC(=O)C(Cc1ccccc1)NC(=O)CCc1c[nH]c2ccccc12 (stereo not drawn)	n	n	n	n	n	n	37	n
C[C@H](CO)N1C[C@H](C)[C@@H](CN(C)Cc2ccc(Cl)c(Cl)c2)Oc2c(NC(=O)Cc3ccccc3)cccc2C1=O	56	n	x	n	n	71	n	n
CCOC(=O)C1=CC[C@@H](c2cccc(C)c2)N(S(=O)(=O)c2ccc(C)cc2)[C@H]1C(=O)OCC	n	n	x	n	n	n	n	n
O=C1CN(C(=O)CCCc2c[nH]c3ccccc23)c2ccccc2N1	59	n	n	n	n	n	30	n
CCCN1CNC(=S)N(c2ccc(C(=O)OCC)cc2)C1	n	n	n	n	n	n	x	x
O=[N+]([O-])c1ccc(Nc2ccc3ccccc3c2)nc1	46	n	n	n	n	n	n	n
COc1c(C)cc(C(O)c2ncc(-c3ccccc3C(F)(F)F)[nH]2)cc1C (stereo not drawn)	x	n	x	x	x	n	x	x
Cc1c(/C=N/NC(=O)c2cccnc2)c2ccccn2c1C(=O)c1ccc(F)cc1	n	x	n	n	n	x	x	x
COc1ccc(OCc2nnc(SCC(=O)c3c(N)n(C)c(=O)n(C)c3=O)n2-c2ccccc2F)cc1	n	x	n	n	x	x	x	x
CS(=O)(=O)N(Cc1ccc(C(=O)N2CCc3ccccc3C2)cc1)c1ccccc1	n	n	n	n	n	n	x	x
O=C(Cn1nnc(-c2ccccc2F)n1)Nc1ccc2c(c1)OCO2	n	n	n	n	n	n	x	x
